# How the values were obtained:
# [1] = molecular target: T1, Ionotropic glutamate receptor NMDA 1/2D (Rattus norvegicus) (UniProt P35439+Q62645); assay: Positive allosteric modulation of recombinant rat GluN1/GluN2D receptor expressed in xenopus laevis oocyte assessed as potentiation of glutamate and glycine-induced current response at 30 uM at holding potential -40mV by two electrode voltage clamp method relative to control
# How it was run: (§1)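 Two-electrode voltage clamp at -40 mV, 23°C, pH 7.4 Ba²⁺ recording solution, on Xenopus oocytes expressing rat NMDA receptors. Currents were evoked by 100 µM glutamate plus 30 µM glycine, with compound co-applied (DMSO 0.05–0.5% final). Each compound used at least 4 oocytes from at least 2 frogs.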
# [2] = molecular target: T2, Glutamate NMDA receptor; Grin1/Grin2b (Rattus norvegicus) (UniProt P35439+Q00960); assay: Positive allosteric modulation of recombinant rat GluN1/GluN2B receptor expressed in xenopus laevis oocyte assessed as potentiation of glutamate-induced current response at 30 uM at holding potential -40mV by two electrode voltage clamp method
# [3] = molecular target: T3, Glutamate NMDA receptor; Grin1/Grin2c (Rattus norvegicus) (UniProt P35439+Q00961); assay: Positive allosteric modulation of recombinant rat GluN1/GluN2C receptor expressed in xenopus laevis oocyte assessed as potentiation of glutamate and glycine-induced current response at 30 uM at holding potential -40mV by two electrode voltage clamp method relative to control; how it was run: as §1
# [4] = molecular target: T1, Ionotropic glutamate receptor NMDA 1/2D (Rattus norvegicus); assay: Positive allosteric modulation of recombinant rat GluN1/GluN2D receptor expressed in xenopus laevis oocyte assessed as compound concentration required to show two fold increase in glutamate and glycine-induced current response at holding potential -40mV by two electrode voltage clamp method
# [5] = molecular target: T3, Glutamate NMDA receptor; Grin1/Grin2c (Rattus norvegicus); assay: Positive allosteric modulation of recombinant rat GluN1/GluN2C receptor expressed in xenopus laevis oocyte assessed as compound concentration required to show two fold increase in glutamate and glycine-induced current response at holding potential -40mV by two electrode voltage clamp method
# [6] = molecular target: T3, Glutamate NMDA receptor; Grin1/Grin2c (Rattus norvegicus); assay: Positive allosteric modulation of recombinant rat GluN1/GluN2C receptor expressed in xenopus laevis oocyte assessed as potentiation of glutamate and glycine-induced current response at 10 uM at holding potential -40mV by two electrode voltage clamp method relative to control; conditions: for Emax: 10 uM; for Activity: 30 uM, in the assay text read “at 30 uM” for “at 10 uM”
# How it was run: (§2)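 Two-electrode voltage clamp at -40 mV, 23°C, pH 7.4 Ba²⁺ recording solution, on Xenopus oocytes expressing rat NMDA receptors. Currents were evoked by 100 µM glutamate plus 30 µM glycine, with compound co-applied (DMSO 0.05–0.5% final). […] Each compound used at least 4 oocytes from at least 2 frogs.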
# [7] = molecular target: T1, Ionotropic glutamate receptor NMDA 1/2D (Rattus norvegicus); assay: Positive allosteric modulation of recombinant rat GluN1/GluN2D receptor expressed in xenopus laevis oocyte assessed as potentiation of glutamate and glycine-induced current response at 10 uM at holding potential -40mV by two electrode voltage clamp method relative to control; how it was run: as §2
# [8] = molecular target: T2, Glutamate NMDA receptor; Grin1/Grin2b (Rattus norvegicus); assay: Positive allosteric modulation of recombinant rat GluN1/GluN2B receptor expressed in xenopus laevis oocyte assessed as potentiation of glutamate and glycine-induced current response at 10 uM at holding potential -40mV by two electrode voltage clamp method relative to control; conditions: 30 uM, in the assay text read “at 30 uM” for “at 10 uM”; how it was run: as §2
# [9] = molecular target: Glutamate NMDA receptor; Grin1/Grin2c (Rattus norvegicus, UniProt P35439+Q00961); assay: Positive allosteric modulation of recombinant rat GluN1/GluN2C receptor expressed in xenopus laevis oocyte assessed as potentiation of glutamate and glycine-induced current response at holding potential -40mV by two electrode voltage clamp method; how it was run: as §1
# [10] = molecular target: Glutamate NMDA receptor; Grin1/Grin2b (Rattus norvegicus, UniProt P35439+Q00960); assay: Positive allosteric modulation of recombinant rat GluN1/GluN2B receptor expressed in xenopus laevis oocyte assessed as potentiation of glutamate and glycine-induced current response at holding potential -40mV by two electrode voltage clamp method; how it was run: as §1
# [11] = molecular target: Ionotropic glutamate receptor NMDA 1/2D (Rattus norvegicus, UniProt P35439+Q62645); assay: Positive allosteric modulation of recombinant rat GluN1/GluN2D receptor expressed in xenopus laevis oocyte assessed as potentiation of glutamate and glycine-induced current response at holding potential -40mV by two electrode voltage clamp method; how it was run: as §1
# [12] = molecular target: T2, Glutamate NMDA receptor; Grin1/Grin2b (Rattus norvegicus); assay: Positive allosteric modulation of recombinant rat GluN1/GluN2B receptor expressed in xenopus laevis oocyte assessed as compound concentration required to show two fold increase in glutamate and glycine-induced current response at holding potential -40mV by two electrode voltage clamp method
# [13] = molecular target: T2, Glutamate NMDA receptor; Grin1/Grin2b (Rattus norvegicus); assay: Positive allosteric modulation of recombinant rat GluN1/GluN2B receptor expressed in xenopus laevis oocyte assessed as potentiation of glutamate and glycine-induced current response at 30 uM at holding potential -40mV by two electrode voltage clamp method relative to control; how it was run: as §2
# [14] = molecular target: T3, Glutamate NMDA receptor; Grin1/Grin2c (Rattus norvegicus); assay: Positive allosteric modulation of recombinant rat GluN1/GluN2C receptor expressed in xenopus laevis oocyte assessed as potentiation of glutamate and glycine-induced current response at 30 uM at holding potential -40mV by two electrode voltage clamp method relative to control
# [15] = molecular target: T2, Glutamate NMDA receptor; Grin1/Grin2b (Rattus norvegicus); assay: Positive allosteric modulation of recombinant rat GluN1/GluN2B receptor expressed in xenopus laevis oocyte assessed as potentiation of glutamate and glycine-induced current response at 30 uM at holding potential -40mV by two electrode voltage clamp method relative to control
# [16] = molecular target: Glutamate NMDA receptor; Grin1/Grin2a (Rattus norvegicus) (UniProt P35439+Q00959); assay: Positive allosteric modulation of recombinant rat GluN1/GluN2A receptor expressed in xenopus laevis oocyte co-expressing GluN2B assessed as potentiation of glutamate and glycine-induced current response at 10 uM at holding potential -40mV by two electrode voltage clamp method relative to control
# [17] = molecular target: T2, Glutamate NMDA receptor; Grin1/Grin2b (Rattus norvegicus); assay: Positive allosteric modulation of recombinant rat GluN1/GluN2B receptor expressed in xenopus laevis oocyte co-expressing GluN2A at 10 uM assessed as potentiation of glutamate and glycine-induced current response at holding potential -40mV by two electrode voltage clamp method relative to control
# How it was run: (§3)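 Triheteromeric GluN1/GluN2A/GluN2B receptors were expressed in oocytes using GluN2 subunits with modified intracellular domains controlling surface expression. Compound was tested at 10 µM by TEVC at -40 mV against maximally effective glutamate and glycine; n=14 oocytes.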
# [18] = molecular target: T1, Ionotropic glutamate receptor NMDA 1/2D (Rattus norvegicus); assay: Positive allosteric modulation of recombinant rat GluN1/GluN2D receptor expressed in xenopus laevis oocyte assessed as potentiation of glycine-induced current response at 30 uM at holding potential -40mV by two electrode voltage clamp method
# [19] = molecular target: Ionotropic glutamate receptor NMDA1/2A/2B (Rattus norvegicus) (UniProt P35439+Q00959+Q00960); assay: Positive allosteric modulation of recombinant rat GluN1/GluN2A/GluN2B receptor expressed in xenopus laevis oocyte assessed as potentiation of glutamate and glycine-induced current response at 10 uM at holding potential -40mV by two electrode voltage clamp method relative to control; how it was run: as §3
# [20] = Drug metabolism in human liver microsomes assessed as P450 mediated drug metabolite formation by measuring parent compound half life at […] by LC/MS/MS analysis; format: ADME
# [21] = Drug metabolism in human liver microsomes assessed as UGT mediated drug metabolite formation by measuring parent compound half life at […] by LC/MS/MS analysis; format: ADME
SMILES,Emax [1] [%],Emax [3] [%],CD [4] [µM],CD [5] [µM],Activity [7] [%],EC50 [9] [nM],EC50 [10] [nM],EC50 [11] [nM],CD [12] [µM],Emax [13] [%],other results
COc1ccc(OC[C@H]2c3ccc(OC(C)C)cc3CCN2C(=O)c2cccc(Cl)c2)cc1,297,252,1,1.3,,,,,,,Activity [2]: 101%
CCOc1ccc(OCC2c3ccc(OC(C)C)cc3CCN2C(=O)c2cccc(Cl)c2)cc1 (stereo not given),,,,,102,1800,5300,,,,Emax [6]: 128%; Activity [6]: 126%; Emax [8]: 158%
COc1ccc(OCC2c3ccc(OC(C)C)cc3CCN2C(=O)c2cccc(Br)c2)cc1 (stereo not given),,,,,312,1800,3900,2600,,,Emax [6]: 286%; Activity [6]: 270%; Emax [7]: 338%; Emax [8]: 204%
CC(C)Oc1ccc(OCC2c3ccc(OC(C)C)cc3CCN2C(=S)c2cccc(F)c2)cc1 (stereo not given),154,158,,,,700,670,1200,9,203,
COc1ccc(OC[C@H]2c3ccc(OC(C)C)cc3CCN2C(=S)c2cccc(Cl)c2)cc1,250,253,4.9,3.8,,1700,,2000,,,Activity [2]: 105%
CC(C)Oc1ccc(OCC2c3ccc(OC(C)C)cc3CCN2C(=S)c2cccc(Cl)c2)cc1 (stereo not given),152,141,,,,480,550,410,4,209,
CCOc1ccc(OCC2c3ccc(OC(C)C)cc3CCN2C(=O)c2ccc(Cl)c(Cl)c2)cc1 (stereo not given),,,,,122,,,,,,Activity [6]: 150%
COc1ccccc1OCC1c2ccc(OC(C)C)cc2CCN1C(=O)c1cccc(Cl)c1 (stereo not given),,,,,99,,,,,,Activity [14]: 110%; Activity [15]: 108%
CCOc1ccc(OC[C@@H]2c3ccc(OC(C)C)cc3CCN2C(=O)c2cccc(F)c2)cc1,,128,,,,3600,4700,,40,204,Activity [16]: 103%; Activity [17]: 177%; Activity [18]: 110%; Activity [19]: 136%
CCOc1ccc(OCC2c3ccc(OC4CCCC4)cc3CCN2C(=O)c2cccc(Cl)c2)cc1 (stereo not given),,,,,193,4200,4000,4300,,,Emax [6]: 210%; Activity [6]: 187%; Emax [7]: 188%; Emax [8]: 221%
CCOc1ccc(OCC2c3ccc(OC(C)C)cc3CCN2C(=O)c2cc(Cl)cc(Cl)c2)cc1 (stereo not given),,,,,80,,,,,,Activity [6]: 97%; Activity [15]: 105%
CCOc1ccc(OC[C@@H]2c3ccc(OC(C)C)cc3CCN2C(=S)c2cccc(F)c2)cc1,179,154,,,,380,490,580,1.4,213,
COc1ccc(OC[C@@H]2c3ccc(OC(C)C)cc3CCN2C(=S)c2cccc(Cl)c2)cc1,293,307,0.5,0.5,,480,320,480,1.5,214,
CCOc1ccc(OCC2c3ccc(OC(C)C)cc3CCN2C(=S)c2cccc(Cl)c2)cc1 (stereo not given),192,278,,7.6,,5000,400,1600,,172,
COc1ccc(OCC2c3ccc(OC(C)C)cc3CCN2C(=S)c2cccc(Cl)c2)cc1 (stereo not given),229,225,0.8,1.1,,420,490,430,2.6,213,t1/2 [20]: 29 min; t1/2 [21]: 29 min
COc1ccc(OC[C@@H]2c3ccc(OC(C)C)cc3CCN2C(=O)c2cccc(Cl)c2)cc1,267,277,4.4,3.5,,,,3800,3.5,276,
COc1ccc(OCC2c3ccc(OC(C)C)cc3CCN2C(=S)c2cccc(F)c2)cc1 (stereo not given),208,226,4.2,2.1,,970,1400,1100,1.9,259,
